Measured values: ChEMBL document CHEMBL1154379, “Soluble polyphenols: synthesis and bioavailability of 3,4',5-tri(alpha-D-glucose-3-O-succinyl) resveratrol” (Bioorg Med Chem Lett, 2009)
≈ marks a conversion by molar mass, not a printed value.

Assays:
[1] = Cmax in intragastrically dosed rat at 0.09 mmol/kg after 10 mins; assay type: ADME, organism-based; parameters: dose 0.09 mmol/kg, route intragastric; conditions: in vivo, po
Procedure, shortened: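 Rats dosed intragastrically, with the same animals receiving both resveratrol and the glucosylsuccinyl derivative. Blood was sampled over time. Circulating species were identified by HPLC-UV at 320 nm and LC–MS against synthesized phase II metabolite standards (sulfates, glucuronides), with confirmation by enzymatic treatment. Cmax was read from concentration–time curves.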

[2] = system: Rattus norvegicus; test: AUC in intragastrically dosed rat assessed as resveratrol level at 0.09 mmol/kg after 10 mins; assay type: ADME, organism-based, Plasma; parameters: time < 0.166667 hr, dose 0.09 mmol/kg, route intragastric; conditions: in vivo, po
Procedure, shortened: (§1)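 Rats received intragastric doses, with the same animals given both resveratrol and the derivative to limit individual variability. Blood was sampled over time. Circulating resveratrol and its sulfate and glucuronide conjugates were identified by HPLC–UV at 320 nm and LC–MS against synthesized phase II metabolite standards, confirmed by enzymatic treatment. Cmax and AUC were taken from concentration–time curves.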

[3] = system: Rattus norvegicus; test: AUC in intragastrically dosed rat assessed as resveratrol sulfate level at 0.09 mmol/kg after 10 mins; assay type: ADME, organism-based, Plasma; parameters: dose 0.09 mmol/kg, time < 0.166667 hr, route intragastric; conditions: in vivo, po; procedure, shortened: as §1
[4] = system: Rattus norvegicus; test: AUC in intragastrically dosed rat assessed as resveratrol glucuronide level at 0.09 mmol/kg after 10 mins; assay type: ADME, organism-based, Plasma; parameters: time < 0.166667 hr, dose 0.09 mmol/kg, route intragastric; conditions: in vivo, po; procedure, shortened: as §1
[5] = system: Rattus norvegicus; test: AUC in intragastrically dosed rat assessed as resveratrol disulfate level at 0.09 mmol/kg after 10 mins; assay type: ADME, organism-based, Plasma; parameters: time < 0.166667 hr, dose 0.09 mmol/kg, route intragastric; conditions: in vivo, po; procedure, shortened: as §1
[6] = system: Rattus norvegicus; test: AUC in intragastrically dosed rat assessed as total metabolite level at 0.09 mmol/kg after 10 mins; assay type: ADME, organism-based, Plasma; parameters: dose 0.09 mmol/kg, time < 0.166667 hr, route intragastric; conditions: in vivo, po; procedure, shortened: as §1
[7] = Solubility in water at room temperature; assay type: physicochemical
[8] = Chemical stability in 1N HCl solution assessed as compound remaining at 37degC; assay type: physicochemical; conditions: buffer
Procedure, shortened: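 The compound was incubated in 1 N HCl at 37 °C for 6 h and analysed by LC–MS. The amount remaining is expressed as % of the initial molar amount.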

[9] = Solubility in pH 9 buffer; assay type: physicochemical

SMILES: Oc1ccc(/C=C/c2cc(O)cc(O)c2)cc1 [RESVERATROL]
- Cmax [1]: 1200 nM
- AUC [2]: 1.1 µM·h
- AUC [3]: 2.4 µM·h
- AUC [4]: 35.5 µM·h
- AUC [5]: 14.4 µM·h
- AUC [6]: 53.4 µM·h

SMILES: O=C(CCC(=O)O[C@@H]1[C@@H](O)[C@@H](O)O[C@H](CO)[C@H]1O)Oc1ccc(/C=C/c2cc(OC(=O)CCC(=O)O[C@@H]3[C@@H](O)[C@@H](O)O[C@H](CO)[C@H]3O)cc(OC(=O)CCC(=O)O[C@@H]3[C@@H](O)[C@@H](O)O[C@H](CO)[C@H]3O)c2)cc1
- solubility [7]: 90 mg/mL (≈ 88.7 mM)
- Stability [8]: 80%
- AUC [2]: 0.2 µM·h
- AUC [3]: 3.5 µM·h
- AUC [4]: 21.2 µM·h
- AUC [5]: 27 µM·h
- AUC [6]: 51.8 µM·h

SMILES: C[C@@H]1O[C@@H](OC[C@H]2O[C@@H](Oc3c(-c4ccc(O)c(O)c4)oc4cc(O)cc(O)c4c3=O)[C@H](O)[C@@H](O)[C@@H]2O)[C@H](O)[C@H](O)[C@H]1O [RUTIN]
- solubility [9]: 2300 µg/mL (≈ 3.77 mM)
